Published values from different studies.
Protocols differ between the studies behind these lines. Values after ≈ are worked out from the molar mass of the structure shown.

O=C(N/N=C1\C(=O)N(Cc2ccccc2)c2ccc(Cl)cc21)c1cc2ccccc2[nH]1
IC50 (Swiss-3T3; cell growth or viability; 72 h): 3.49 µM

COC(=O)c1cc(-c2cccc(NC(=O)Nc3ccc(Cl)cc3Cl)c2)on1
MIC (Klebsiella pneumoniae; microbial growth, broth dilution; BAA1705): > 64 µg/mL

CC(C)CCCCCCCCCCCCCCc1cc(O)cc(O)c1
IC50 (Klebsiella pneumoniae; microbial growth; ATCC29665): > 200 µM

COC(=O)c1cc(-c2cccc(NC(=O)Nc3ccc(F)c(F)c3)c2)on1
MIC (Klebsiella pneumoniae; microbial growth, broth dilution; BAA1705): > 64 µg/mL

CC(C)CCCCCCCCCCCCc1cc(O)cc(O)c1
IC50 (Klebsiella pneumoniae; microbial growth; ATCC29665): > 200 µM

Cc1ccc(CN2C(=O)/C(=N\NC(=O)c3cc4ccccc4[nH]3)c3ccccc32)cc1
IC50 (HT-29; cell growth or viability): 2.45 µM

N#CCc1c[nH]c2ccccc12
EC90 (Cryptosporidium parvum; parasite growth; HCT-8; 24 h, intracellular): 1230 µM

O=C(N/N=C1\C(=O)N(Cc2ccccc2)c2ccccc21)c1cc2ccccc2[nH]1
inhibition (HT-29; cell growth or viability; 30 µM): 92.7%

Cc1cccc(-n2ncc(Cl)c(Cl)c2=O)c1
IC50 (NCI-H1650; cell growth or viability, resazurin; 96 h): 1.24 µM

COC(=O)c1cc(-c2cccc(NC(=O)Nc3ccc(C)c(Cl)c3)c2)on1
MIC (Klebsiella pneumoniae; microbial growth, broth dilution; BAA1705): > 64 µg/mL

C=CC(c1ccc(-c2ccc(O)cc2)cc1)n1ccnc1 (centres unmarked)
MIC50 (Mycobacterium tuberculosis variant bovis BCG; microbial growth; BCG): > 50 µM

COc1ccc(C=CC(=O)c2ccc(-c3ccccc3)cc2)cc1OC
MIC (Mycobacterium tuberculosis variant bovis BCG; microbial growth; BCG; 7 days): 100 µg/mL (≈ 290 µM)

N#Cc1c[nH]c2ccccc12
EC50 (Cryptosporidium parvum; parasite growth; HCT-8; 24 h, intracellular): 163 µM

COC(=O)c1cc(-c2cccc(NC(=O)Nc3ccc(OC)cc3)c2)on1
MIC (Klebsiella pneumoniae; microbial growth, broth dilution; BAA1705): > 64 µg/mL

O=C(N/N=C1\C(=O)N(Cc2ccc(Cl)cc2)c2ccccc21)c1cc2ccccc2[nH]1
IC50 (HT-29; cell growth or viability): 2.64 µM

COc1c2c(cc3c1OCO3)[C@]13C=C[C@H](OC)C[C@@H]1[N@](C2)C[C@H]3OC(=O)c1ccco1
IC50 (HT-29; cell growth or viability, WST-1): > 10 µM

COC(=O)c1cc(-c2cccc(NC(=S)Nc3cc(C(F)(F)F)cc(C(F)(F)F)c3)c2)on1
MIC (Klebsiella pneumoniae; microbial growth, broth dilution; BAA1705): > 64 µg/mL

O=C(N/N=C1\C(=O)N(Cc2ccccc2)c2ccc(F)cc21)c1cc2ccccc2[nH]1
IC50 (HT-29; cell growth or viability): 3.5 µM

COC(=O)c1cc(-c2cccc(NC(=S)NC3CCCCC3)c2)on1
MIC (Klebsiella pneumoniae; microbial growth, broth dilution; BAA1705): > 64 µg/mL

N#Cc1ccc(CN2C(=O)/C(=N\NC(=O)c3cc4ccccc4[nH]3)c3ccccc32)cc1
inhibition (HT-29; cell growth or viability; 30 µM): 81.6%

CCOC(=O)c1cc(-c2cccc(NC(=O)Nc3ccc(Cl)c(Cl)c3)c2)on1
MIC (Klebsiella pneumoniae; microbial growth, broth dilution; BAA1705): > 64 µg/mL

COc1ccc2c(c1)/C(=N/NC(=O)c1cc3ccccc3[nH]1)C(=O)N2Cc1ccccc1
inhibition (HT-29; cell growth or viability; 30 µM): 94%

CC(C)C(C)CCCCCCCCCCCc1cc(O)cc(O)c1 (centres unmarked)
IC50 (Streptococcus pneumoniae; microbial growth): 47.5 µM
